Experimental data gathered from unrelated publications.
Compare with care: the assays were run in different laboratories. In brackets after ≈: the same amount, converted by molar mass.

`COc1ccc(C=CC(=O)c2ccc(-c3ccccc3)cc2)cc1OC` gave an MIC of 100 µg/mL (≈ 290 µM) (Mycobacterium tuberculosis variant bovis BCG; microbial growth; BCG; 7 days).
The IC50 of `COc1c2c(cc3c1OCO3)[C@]13C=C[C@H](OC)C[C@@H]1[N@](C2)C[C@H]3OC(=O)c1ccc2ccccc2c1` is reported as > 10 µM (A2780; cell growth or viability, WST-1).
With `N#Cc1c[nH]c2ccccc12` the EC50 was 163 µM (Cryptosporidium parvum; parasite growth; HCT-8; 24 h, intracellular).
For `O=C(N/N=C1\C(=O)N(Cc2ccccc2)c2ccc(Cl)cc21)c1cc2ccccc2[nH]1`, the inhibition was 94.3% (HT-29; cell growth or viability; 30 µM).
The IC50 of `CCC(CCCCCCCCCCc1cc(O)cc(O)c1)C(C)C` (stereo not drawn) is reported as > 200 µM (Klebsiella pneumoniae; microbial growth; ATCC29665).
The EC50 of `N#CCc1c[nH]c2ccccc12` is reported as 546 µM (Cryptosporidium parvum; parasite growth; HCT-8; 24 h, intracellular).
With `O=C(N/N=C1\C(=O)N(Cc2ccc(Cl)cc2)c2ccccc21)c1cc2ccccc2[nH]1` the inhibition was 93.7% (HT-29; cell growth or viability; 30 µM).
For `COC(=O)c1cc(-c2cccc(NC(=O)Nc3c(C)cccc3C)c2)on1`, the MIC was > 64 µg/mL (Klebsiella pneumoniae; microbial growth, broth dilution; BAA1705).
`Cc1ccc(CN2C(=O)/C(=N\NC(=O)c3cc4ccccc4[nH]3)c3ccccc32)cc1` has an inhibition of 91.1% (HT-29; cell growth or viability; 30 µM).
For `COC(=O)c1cc(-c2cccc(NC(=S)Nc3ccccc3Cl)c2)on1`, the MIC was > 64 µg/mL (Klebsiella pneumoniae; microbial growth, broth dilution; BAA1705).
`CC(C)CCCCCCCCCCCCc1cc(O)cc(O)c1` gave an IC50 of > 200 µM (Klebsiella pneumoniae; microbial growth; ATCC29665).
With `COC(=O)c1cc(-c2cccc(NC(=S)Nc3cc(C(F)(F)F)cc(C(F)(F)F)c3)c2)on1` the MIC was > 64 µg/mL (Klebsiella pneumoniae; microbial growth, broth dilution; BAA1705).
For `CC(C)CCCCCCCCCCCCCCc1cc(O)cc(O)c1`, the IC50 was 46.3 µM (Streptococcus pneumoniae; microbial growth).
The MIC of `CCOC(=O)c1nnn(-c2cccc(NC(=O)Nc3ccc(Cl)c(Cl)c3)c2)c1C` is reported as > 64 µg/mL (Klebsiella pneumoniae; microbial growth, broth dilution; BAA1705).
With `O=C(N/N=C1\C(=O)N(Cc2ccccc2)c2ccccc21)c1cc2ccccc2[nH]1` the IC50 was 6.19 µM (HT-29; cell growth or viability).
For `CCCCCCCCCCCCCCCCCCCCc1cc(O)cc(O)c1`, the IC50 was > 200 µM (Streptococcus pneumoniae; microbial growth).
`C=CC(c1ccc(-c2ccc(O)cc2)cc1)n1ccnc1` (stereo not drawn) has an MIC50 of > 50 µM (Mycobacterium tuberculosis variant bovis BCG; microbial growth; BCG).
The IC50 of `O=C(N/N=C1\C(=O)N(Cc2ccccc2)c2ccc(F)cc21)c1cc2ccccc2[nH]1` is reported as 3.5 µM (HT-29; cell growth or viability).
For `COC(=O)c1cc(-c2cccc(NC(=O)Nc3ccc(Cl)cc3Cl)c2)on1`, the MIC was > 64 µg/mL (Klebsiella pneumoniae; microbial growth, broth dilution; BAA1705).
For `COc1ccc2c(c1)/C(=N/NC(=O)c1cc3ccccc3[nH]1)C(=O)N2Cc1ccccc1`, the inhibition was 94% (HT-29; cell growth or viability; 30 µM).
For `CCOC(=O)c1cc(-c2cccc(NC(=O)Nc3ccc(Cl)c(Cl)c3)c2)on1`, the MIC was > 64 µg/mL (Klebsiella pneumoniae; microbial growth, broth dilution; BAA1705).
`N#Cc1ccc(CN2C(=O)/C(=N\NC(=O)c3cc4ccccc4[nH]3)c3ccccc32)cc1` gave an inhibition of 81.6% (HT-29; cell growth or viability; 30 µM).
For `O=C(Nc1cccc(-c2cc(C(=O)O)no2)c1)Nc1ccc(Cl)c(Cl)c1`, the MIC was > 64 µg/mL (Klebsiella pneumoniae; microbial growth, broth dilution; BAA1705).
With `COc1c2ccoc2cc2oc(=O)ccc12` the IC50 was 31.8 µM (RD; cell growth or viability, WST-1; 48 h).
